{"source": "paper PMC2099187", "about": "(The Journal of Cell Biology, 2007)", "format_in_all_cases": "cell-based, human", "key": {"HEK-CLR-RAMP1 cells": {"system": "HEK-CLR-RAMP1 cells", "experiment": "CLR and RAMP1 endocytosis and recycling", "procedure,_shortened": "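Surface CLR and RAMP1 on HEK-CLR-RAMP1 cells were antibody-labelled via HA11 and Myc epitopes (1:100, 30 min, 37°C). Cells then received CGRP 100 nM for 1 h, were washed, and recovered 0–6 h in CGRP-free medium. Cells were either treated with SM-19712 10 μM (20–60 min preincubation, kept throughout) or transfected 72 h earlier with ECE-1 vs non-targeting siRNA. Confocal scoring gave % total cellular fluorescence at plasma membrane at 6 h.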"}, "HEK cells": {"system": "HEK cells", "experiment": "BK-induced Ca2+ signaling, desensitization and resensitization", "details": "SM-19712 10 μM", "procedure,_shortened": "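HEK cells with native B2R were loaded with Fura-2AM and [Ca2+]i read at 37°C, on coverslips or in suspension. Cells were preincubated with BK 100 nM or vehicle (10 min, 37°C), washed, recovered 0–120 min, then rechallenged with BK 100 nM. SM-19712 10 μM, bafilomycin A1 0.15 or 1 μM, or DMSO was preincubated 20–60 min and kept in buffers throughout.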"}, "HEK-B2R cells": {"system": "HEK-B2R cells", "experiment": "B2R recycling and colocalization with β-arrestin2-GFP", "details": "SM-19712 10 μM", "procedure,_shortened": "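HEK cells stably expressing HA-tagged B2R or B2R-V2RCT were transiently transfected with β-arrestin2-GFP. Surface receptors were labelled with anti-HA11 (1:100, 30 min, 37°C), then given BK 100 nM for 10 min and recovered in BK-free medium (B2R 1 h; B2R-V2RCT 2 h). SM-19712 10 μM or DMSO was preincubated 20–60 min and kept throughout. Cells were PFA-fixed for confocal imaging; plasma-membrane fraction of fluorescence and colocalization coefficient (0–1) were scored in >20 cells/experiment, n ≥ 3.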"}}}
{"smiles": "Cc1nn(-c2ccccc2)c(NC(=O)NS(=O)(=O)c2ccc(Cl)cc2)c1C#N.[Na]", "note": "[SM-19712]", "values": [{"measurement": "Inhibition of recycling of CLR (CLR at the plasma membrane)", "setting": "HEK-CLR-RAMP1 cells; 6 h recovery after CGRP 100 nM 1 h, SM-19712 10 μM, siRNA 72 h", "result": "> 50", "unit": "%"}, {"measurement": "Effect on localization of CLR/RAMP1 after recovery in CGRP-free medium", "setting": "HEK-CLR-RAMP1 cells; CGRP 100 nM 1 h, wash, 6 h recovery", "result": "caused their retention in endosomes even at 6 h"}, {"measurement": "Effect on response to a single BK challenge ([Ca2+]i)", "setting": "HEK cells; BK 100 nM, thiorphan 1 μM, phosphoramidon 1 μM", "result": "did not affect responses to a single BK challenge"}, {"measurement": "Effect on desensitization of BK-induced Ca2+ signaling", "setting": "HEK cells; bafilomycin A1 0.15 or 1 μM", "result": "had no effect"}, {"measurement": "Effect on resensitization of BK-induced Ca2+ signaling", "setting": "HEK cells; bafilomycin A1 0.15 or 1 μM, 0–120 min recovery", "result": "had no effect"}, {"measurement": "Effect on colocalization coefficient of β-arrestin2 and B2R", "setting": "HEK-B2R cells; 1 h recovery", "result": "did not affect colocalization with B2R"}, {"measurement": "Reduction of recycling of B2R", "setting": "HEK-B2R cells; BK 100 nM 10 min, 1 h recovery", "result": "< 10", "unit": "%"}, {"measurement": "Effect on BK-induced trafficking of B2R and β-arrestin2", "setting": "HEK-B2R cells; BK 100 nM 10 min, 60 min recovery", "result": "did not affect this trafficking"}]}
